# Compound activity from PubChem.
# The list is not random: actives were taken first. Their share in the collection is about 3.8%.
# Measles CPE – protection of cells from measles virus; Measles virus-infected cells, CPE protection, absorbance; protection (pct of control), % at 4 µM; 1.5% of 140,000 active; in the data active = protection mostly above about 24%, no sharp cut-off; inactive = mostly below about 26%
# Yeast life ext – extends the lifespan of yeast | S. cerevisiae growth with nicotinamide, OD615; deaD strain in restrictive glucose medium | inhibition of the nicotinamide effect, % at 10 µM | 0.68% of 130,000 active | AID 775;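 active = inhibition above a set limit, placed 3 SD over the median of all compounds, cut at about 26% in these data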
#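 Assay system: engineered S. cerevisiae DeaD replicative-lifespan strain, galactose-grown log-phase cells; Buffer or medium: CSMM-D glucose medium, restrictive; Probe or stimulus: nicotinamide 1.5 mM; Compound: single dose 10 µM compound, 0.25% DMSO; Schedule: 4 h preincubation then 48 h treatment at 30 °C; Technique: OD615 measurement.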
# SDO1 yeast rescue – compounds rescuing growth of sdo1-depleted yeast, bone marrow failure model; S. cerevisiae sdo1-depleted JHY4D growth rescue, OD600 30 h; stronger effect = higher value; pdr5 snq2 efflux-pump mutant strain; z-score at 10 µM; 0.21% of 140,000 active; AID 817;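 active = z-score above 3 at both the 24 hr and the 30 hr optical density reads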
# Yeast growth inh – reduces growth of yeast BB579 in restrictive medium; S. cerevisiae BB579 growth, OD615, 48 h; inhibition, % at 10 µM; 0.51% of 140,000 active;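 active = inhibition above a set limit, 3 SD over the mean compound inhibition, cut at about 44% in these data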
#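 Test system: S. cerevisiae DeaD strain BB579 yeast; Medium: restrictive CSMM-D medium; Compound: one dose, 10 µM compound with 0.25% DMSO; Incubation: 4 h cell preincubation, 48 h compound exposure, 30 °C humidified; Signal: OD at 615 nm; Benchmarks: amphotericin B at 10 µg/mL as positive control.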
# RAM inhibit – inhibitors of the yeast RAM network. S. cerevisiae dse1pr::URA3 reporter, 5-FOA growth OD615, 2 d; analog-sensitive cbk1-as2 kinase mutant strain. inhibition, % at 50 µM. 1.8% of 190,000 active. AID 868;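 active = inhibition above a set limit, 3 SD over mean compound inhibition, cut at about 8.4% in these data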;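 note: inhibition rescues growth on 5-FOA so higher OD means more RAM inhibition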
# RAM efflux-def – RAM network inhibition, efflux-deficient strain | AID 1305 | S. cerevisiae efflux-deficient reporter strain, 5-FOA growth OD615, 2 days | 1,200 tested, under 10 active | max inhibition, % | shares compounds with RAM inhibit; call rule not given here
# Hits are given with their value; 0 = inactive; - = no result shown.
SMILES,Measles CPE,Yeast life ext,SDO1 yeast rescue,Yeast growth inh,RAM inhibit,RAM efflux-def
COc1cc(S(=O)(=O)Nc2ccccc2)ccc1N=Cc1c(C)[nH]n(-c2ccc(C)cc2)c1=O,0,0,0,0,13,0
Cc1ccc(S(=O)(=O)n2nc(-c3ccc(Cl)cc3)nc2NCc2ccco2)cc1,0,0,0,0,15.2,0
COc1cccc(CNC(=O)CN2C(=O)CC(c3ccccc3)=Nc3ccccc32)c1,-,-,-,-,12.6,0
CSc1nsc(SCC(=O)N2CCN(c3ccccc3)CC2)n1,0,0,0,0,0,-
Cc1cccc(Oc2cc(NC(=O)c3ccccc3)cc([N+](=O)[O-])c2)c1,0,0,0,0,13,0
CCOc1cccc(-c2csc(C3COc4ccccc4O3)n2)c1 (stereo not given),0,0,0,0,15.0,0
CCCn1c(=O)c(C(=O)NNS(=O)(=O)c2ccc(C)cc2)c(O)c2ccccc21,-,0,0,0,0,-
Cc1onc(-c2c(Cl)cccc2Cl)c1C(=O)N1CCc2ccccc2C1,0,0,0,0,0,-
CCOC(=O)CSc1cccc2cccnc12,0,0,0,0,0,-
COc1ccc(OC)c(NC(=O)c2ccc(CSc3ncccn3)cc2)c1,-,-,-,-,0,-
O=C(/C=C/c1ccc(OCc2ccccc2)c(OCc2ccccc2)c1)c1cccnc1,0,0,0,0,14,0
